System: MS2 coat protein
Assay: apparent Kd, MS2 coat protein; higher = weaker binding; RNA-MaP array; FMN 200 µM where present
Outline: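 The apparent Kd is reported as the median of filtered per-cluster binding-curve fits. To get these curves, designs transcribed by stalled E. coli RNA polymerase on Illumina sequencing-chip clusters were titrated with SNAP-549-labelled MS2 coat protein from 0.7 or 1.5 nM, doubling to 3 µM. Titrations were run without and then with constant ligand in 100 mM Tris-HCl pH 7.5, 80 mM KCl, 4 mM MgCl2, BSA, DTT, yeast tRNA and Tween-20, and green signal was normalised to red-channel RNA signal and control-cluster median Fmax.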

[1] = designed as: ON switch for flavin mononucleotide, no ligand
[2] = ligand present: flavin mononucleotide, designed as: ON switch for flavin mononucleotide
[3] = designed as: OFF switch for flavin mononucleotide, no ligand
[4] = ligand present: flavin mononucleotide, designed as: OFF switch for flavin mononucleotide

Sequence: CGUUGAUAAUAUCUUCACAUGAGGAUCACCCAUGUCGCUCGACAGGAUAUAUUUGAGUUGUUUAAGUAGAAGGGUCGCAGAUGC
- apparent Kd [1]: 0.148 µM
- apparent Kd [2]: 0.136 µM

Sequence: UUUACGAAAGUCGAACGAUGUAGCAGAAGGACAUGAGGAUCACCCAUGUCAGCUGUAACAGCCAUGUAGGAUAUGCUACAUAAA
- apparent Kd [3]: 0.00578 µM
- apparent Kd [4]: 0.00592 µM

Sequence: AGAUCACAUGAGGAUCACCCAUGUCAGGAUAUCGACUGAACAGCUUCGGCUGUUCAGUCGAGAAGGGACAAUUA
- apparent Kd [3]: 0.279 µM
- apparent Kd [4]: 0.86 µM

Sequence: UGUGCGUUGAUCUUAGAUCGGAGUACAUGAGGAUCACCCAUGUAGGAUAUUCAAAGACGCAGAUAGAAGAAGGACAUAGGUUUC
- apparent Kd [3]: 0.00785 µM
- apparent Kd [4]: 0.0116 µM

Sequence: UUCAGCUCGUGAGGAUAUACAUGUGCUGGAAACAGCACUAUUGUGUUCACAUGAGGAUCACCCAUGUAGAAGGCACGAGCUGAG
- apparent Kd [3]: 0.0186 µM
- apparent Kd [4]: 0.0821 µM

Sequence: CAACUGUGAGGAUAUGGUGAGUAGUGCCUGAGCGCUGCUCACCAGAAGGCACAUGAGGAUCACCCAUGUAUAAC
- apparent Kd [3]: 0.0429 µM
- apparent Kd [4]: 0.176 µM

Sequence: GUGCGGUAGGAGAAGGACGGAGGCUUCUUUACAUACAUGAGGAUCACCCAUGUAGGAUAUCCUACCUCACGCGGCCUCCUUCUG
- apparent Kd [3]: 0.0054 µM
- apparent Kd [4]: 0.0055 µM

Sequence: GGAGCACACAUUCACAUGAGGAUCACCCAUGUCAAAAGACAUGAGGAUAUGGAUCCGAAAAGGAUCCAGAAGGCAUGGUGCUCC
- apparent Kd [1]: 0.483 µM
- apparent Kd [2]: 0.0255 µM

Sequence: UGUCCACAUGAGGAUCACCCAUGUCAGGAGGUGACAGGAUAUUGCGAAAAAAAAAAAAAGCAAGAAGGGUCUGAUU
- apparent Kd [1]: 0.244 µM
- apparent Kd [2]: 0.0895 µM

Sequence: AAUUAUAUGUAGAAGGUACUAACAUAUGUGUUGUAAGGAUAUACCAAAUUAUUAGUUAUCAAGUUACAUGAGGAUCACCCAUGU
- apparent Kd [1]: 0.0123 µM
- apparent Kd [2]: 0.00736 µM

Sequence: CCGGCUGCUGUGAGGAUAUGCCUGUGGGUGCGUGGGUAGAAGGCACAUGAGGAUCACCCAUGUCCUGCGGCUCG
- apparent Kd [3]: 0.501 µM
- apparent Kd [4]: 0.327 µM

Sequence: AAUAUAAGAGCUGGUACUCAAAGAACAUGAGGAUCACCCAUGUAGGAUAUCAGCACGAUAAGUGCUGAGAAGGACAUCCAGCUC
- apparent Kd [3]: 0.0158 µM
- apparent Kd [4]: 0.0159 µM

Sequence: ACCUCACAUGAGGAUCACCCAUGUCAGGAUAUACGAAGGUAUAGCGCCGAAUACUGAAGUAGAAGGGACAGGCA
- apparent Kd [3]: 0.0269 µM
- apparent Kd [4]: 0.0769 µM

Sequence: GUACUGUAGUGAGGAUAUACGAGUGCGAUAGCACGGCGAUCCAAUUAUACAUGAGGAUCACCCAUGUAGAAGGCACUUCAGUAC
- apparent Kd [3]: 0.00904 µM
- apparent Kd [4]: 0.041 µM

Sequence: UGGUACAUGGGAGGAUAUGGGUUGAUAACAUGAGGAUCACCCAUGUUAAAUAAGCCGAGAGGCUACUAGAAGGCUCAUGUACCU
- apparent Kd [1]: 0.327 µM
- apparent Kd [2]: 0.0104 µM

Sequence: AUGCAACAUGAGGAUCACCCAUGUGAGGAUAUCGUAUAAUACUGUUGAAAGAGUUAGACGAGAAGGCACACCGU
- apparent Kd [3]: 0.0283 µM
- apparent Kd [4]: 0.054 µM

Sequence: GCCCGAACCACAGGAUAUCCCAAUGUUUUACAGGGAGAAGGGUGAGAGUAUGACAUGAGGAUCACCCAUGUUGUUCGGGUGGAA
- apparent Kd [1]: 0.709 µM
- apparent Kd [2]: 0.227 µM

Sequence: UACUAUAAGGAGGAUAUCGUAUCGGAAACGAUACGAGAAGGCUUAACAUGAGGAUCACCCAUGUUCUUCAAUAA
- apparent Kd [3]: 0.0166 µM
- apparent Kd [4]: 0.0183 µM

Sequence: AUAAACCAAGGAUAUACAUGAGGAUCACCCAUGUUCCCUUGAACCCAGGGUAUGCAAUGUAGAAGGUGGGAAAC
- apparent Kd [3]: 0.02 µM
- apparent Kd [4]: 0.0295 µM

Sequence: GGGUGGCGUACAGGAUAUGUGGUACAUGAGGAUCACCCAUGUGCAUAUGAUGUUCGUGUGUCAUCAUAGAAGGGUACGUCGCUA
- apparent Kd [1]: 0.0912 µM
- apparent Kd [2]: 0.0592 µM

Sequence: GCUGGACAAGGAUAUACAAUCGUGCUUCGGCACGUAAGGUCACAUGAGGAUCACCCAUGUAGAAGGUGUCCAGC
- apparent Kd [3]: 0.0238 µM
- apparent Kd [4]: 0.157 µM

Sequence: GUAGCUAUCGGAGGAUAUCCUCAGCGGAAACGCACAUGAGGAUCACCCAUGUAAAUAAAUAAUUUGGAGAAGGCCGAUAGCUAC
- apparent Kd [1]: 0.292 µM
- apparent Kd [2]: 0.0186 µM

Sequence: AGCAGGUGAGGAUAUCGAUUAAGAUUAACAUUAUUAUUAAACGAGAAGGCACAUGAGGAUCACCCAUGUAAGGA
- apparent Kd [3]: 0.0299 µM
- apparent Kd [4]: 0.0413 µM

From the EternaBench riboswitch data
